Key:
CXCR1 [1] = assay: CXCR1 surface expression on neutrophils, flow cytometry; type: cell-based, human; conditions: 3h; for CXCR1 down-regulation at higher dose: 50 nM; for CXCR1 surface expression, chemokine treated: 1 nM, 5 nM, 10 nM (50 nM), Fig. 2E-G
Summary of the method: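 Human blood neutrophils were isolated by dextran sedimentation and Ficoll (>95% CD16+) and held at 5×10^6/mL in RPMI 1640 with 1% FBS. They were treated 3h with a dose series (test peptide 1–10 µM; chemokines 1, 5, 10, 50 nM) or with 5 µM for 0.5–3h. Cells were blocked in 10% human serum and stained with anti-CXCR1-APC/anti-CXCR2-FITC or anti-P2X7-FITC, plus anti-CD16. Read-out was flow cytometry GMFI.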

CXCR2 [2] = assay: CXCR2 surface expression on neutrophils, flow cytometry; type: cell-based, human; conditions: 3h; for CXCR2 surface expression, chemokine treated: 1 nM, 5 nM, 10 nM (50 nM), Fig. 2E-G
neutrophils [3] = assay: Calcium mobilization of neutrophils; type: cell-based, human; conditions: ATP 5 µM; for [Ca2+]i time of decline to baseline: fMLF 100 nM, CXCL8 10 nM, Fig. 3A
THP-1 cells = assay: Calcium mobilization in THP-1 cells; type: cell-based; conditions: THP-1; Fig. 7C
Summary of the method: (§1)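 Peripheral blood monocytes (kit-isolated from PBMC, CD14-checked) or THP-1 cells at 10^7/mL were loaded with 5 µM Indo-1-AM for 7 min at 37 °C, then held 10 min at RT and washed in cold PBS. Cells were run at 2×10^6/mL in KRP (PBS, 1.5 mM CaCl2, 1.5 mM MgSO4). After baseline they got a first stimulus, then a second. Flow cytometry used 351 nm excitation and the 405:485 nm ratio, gating live cells. Three independent experiments.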

neutrophils [4] = assay: Cross-desensitization of calcium mobilization of neutrophils; type: cell-based, human; conditions: for cross-desensitization of response to fMLF by LL-37, CXCL7, CXCL1: data not shown
monocytes [5] = assay: Calcium mobilization in monocytes; type: cell-based, human; conditions: ATP or WKYMVm first, then LL-37; Fig. 7D
Summary of the method: as §1

monocytes [6] = assay: Migration of monocytes, 24-well Transwell; type: cell-based, human; conditions: LL-37 5 µM, CXCL1 50 nM, WKYMVm 5 µM, ATP 50 µM, BzATP 50 µM; 90 min, 37°C; Fig. 7F
Summary of the method: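 CFSE-labelled monocytes or THP-1 cells (5 µM, 5 min RT) at 2×10^6/mL in phenol-red-free RPMI 1640 with 1% FBS went in the Transwell upper chamber (3-µm pores). Stimuli in the lower chamber included CXCL1 50 nM, WKYMVm 5 µM and ATP/BzATP 50 µM. Cells were used with or without 20 min preincubation with 10 µM CXCR2 antagonist. Incubation at 37 °C lasted 90 min for monocytes and 2 h for THP-1. Lower-well cells were read at 495 nm against a standard curve, in quadruplicate.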

CXCR2 [7] = assay: CXCR2 surface expression on monocytes; type: cell-based, human; conditions: Supporting information Fig. 2
P2X7 = P2X7 receptor blockers; monocytes; ref [14]; cited from earlier work
[8] = system: CXCR1 transfected HEK293 cells; assay: Secondary necrosis of CXCR1 transfected HEK293 cells; type: cell-based; conditions: Supporting information Fig. 4
CXCR1 [9] = assay: Confocal analysis of CXCR1 internalization in neutrophils; type: cell-based, human; conditions: 37°C
Summary of the method: (§2)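 Neutrophils came from citrated donor blood by dextran sedimentation and Ficoll gradient. […] Cells were fixed in 2% paraformaldehyde, permeabilised with saponin and blocked with human serum. Anti-CXCR1 or anti-CXCR2 mAb (4°C), then Alexa 488 anti-mouse IgG, DAPI mount, confocal imaging; three independent experiments.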

[10] = system: CXCR2 transfected HEK293 cells; assay: Secondary necrosis of CXCR2 transfected HEK293 cells; type: cell-based; conditions: Supporting information Fig. 4
CXCR1 [11] = assay: Calcium mobilization in HEK293/CXCR1 cells; type: cell-based, human; conditions: Indo-1; Fig. 7A-B
Summary of the method: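 CXCR1-transfected HEK293 cells were loaded with 5 µM Indo-1-AM in 5 µM pluronic F-127/PBS for 30 min at RT. They were washed in cold PBS, spun at 200 × g for 10 min at 4 °C and suspended in PBS with calcium and magnesium. Stimulation followed baseline recording. Flow cytometric [Ca2+]i was read as the 405:485 nm emission ratio with 351 nm excitation. Three independent experiments.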

CXCR2 [12] = assay: Confocal analysis of CXCR2 internalization in neutrophils; type: cell-based, human; conditions: 37°C
Summary of the method: as §2

CXCR2 [13] = conditions: ref [33], [34]; cited from earlier work
[14] = system: 125I-CXCL8 specific binding sites on neutrophils (CXCR1/2); assay: Competition with 125I-CXCL8 for binding to neutrophils; design: species or system human; conditions: 1.25 nM 125I-CXCL8, 2h on ice, triplicate, dose-dependent, Fig. 5B
CXCR2 [15] = assay: Calcium mobilization in HEK293/CXCR2 cells; type: cell-based, human; conditions: Indo-1; Fig. 7A-B
Summary of the method: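 They were washed in cold PBS, pelleted at 200 × g for 10 min at 4 °C, and resuspended in PBS with Ca/Mg. […] [Ca2+]i was read as the 405:485 nm ratio by flow cytometry, gating on living cells.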

CXCR1 [16] = conditions: ref [33], [34]; cited from earlier work
[17] = ATP 30 µM, 300 µM, 3000 µM, Fig. 2C
[18] = CXCL7 50 nM or CXCL1 50 nM, 60 min, data not shown
[19] = LL-37 5 µM or CXCL8 50 nM, 1 h, Fig. 8
[20] = fMLF 50 nM, 100 nM, 200 nM, Fig. 2A

Nc1ncnc2c1ncn2[C@@H]1O[C@H](COP(=O)(O)OP(=O)(O)OP(=O)(O)O)[C@@H](O)[C@H]1O [ATP, reference compound]
CXCR1 surface expression (CXCR1 [1]; [17]): no down-regulation of either CXCR1 or CXCR2
CXCR2 surface expression (CXCR2 [2]; [17]): no down-regulation of either CXCR1 or CXCR2
[Ca2+]i time of decline to baseline (neutrophils [3]): ≤ 200 s
calcium flux response in the absence of extracellular Ca2+ (neutrophils [3]; PBS without calcium and magnesium, LL-37 5 µM, WKYMVm 5 µM, Fig. 3C): only the WKYMVm peptide is capable of generating a calcium flux response
block of LL-37 induced calcium mobilization by ATP / BzATP (THP-1 cells): able to partially block
cross-desensitization of LL-37 response by ATP (neutrophils [4]; ATP first, then LL-37, Supporting information Fig. 3A-B): unable to block calcium mobilization stimulated by LL-37 in neutrophils
cross-block of LL-37 stimulated calcium mobilization in monocytes (monocytes [5]): neither ATP nor WKYMVm cross-block LL-37 stimulated calcium mobilization
stimulation of migration of monocytes (monocytes [6]): only LL-37 stimulated migration of monocytes
CXCR2 down-regulation on monocytes (CXCR2 [7]): but not ATP or BzATP, all down-regulate CXCR2

Nc1ncnc2c1ncn2[C@@H]1O[C@H](COP(=O)(O)OP(=O)(O)OP(=O)(O)O)[C@@H](OC(=O)c2ccc(C(=O)c3ccccc3)cc2)[C@H]1O [BzATP]
block of LL-37 induced calcium mobilization by ATP / BzATP (THP-1 cells): not BzATP was able to partially block
stimulation of migration of monocytes (monocytes [6]): only LL-37 stimulated migration of monocytes
CXCR2 down-regulation on monocytes (CXCR2 [7]): but not ATP or BzATP, all down-regulate CXCR2

CN([C@@H](Cc1ccc(OS(=O)(=O)c2cccc3cnccc23)cc1)C(=O)N1CCN(c2ccccc2)CC1)S(=O)(=O)c1cccc2cnccc12 [KN62]
block of LL-37-induced release of IL-1β (P2X7): did not completely block the release of IL-1β

Nc1ncnc2c1ncn2[C@@H](C=O)O[C@@H](C=O)COP(=O)(O)OP(=O)(O)OP(=O)(O)O [oxATP]
block of LL-37-induced release of IL-1β (P2X7): did not completely block the release of IL-1β

CXCL1: recombinant human chemokine, predominantly CXCR2 specific
CXCR1 down-regulation at higher dose (CXCR1 [1]): down-regulate CXCR1 at higher doses
CXCR1 surface expression, chemokine treated (CXCR1 [1]): down-regulated CXCR2 but not CXCR1
CXCR2 surface expression, chemokine treated (CXCR2 [2]): down-regulated CXCR2 but not CXCR1 in a limited dose-dependent manner
generation of secondary necrotic cells, HEK293/CXCR1 [8]: not with CXCL1
CXCR1 translocation (internalization) (CXCR1 [9]; [18]): caused only CXCR2 receptor translocation to the cytoplasm
generation of secondary necrotic cells, HEK293/CXCR2 [10]: not with CXCL1
cross-desensitization of response to fMLF by LL-37, CXCL7, CXCL1 (neutrophils [4]): do not cross-sensitize fMLF stimulation
calcium mobilization in CXCR1 transfected HEK293 cells (CXCR1 [11]): only CXCL8 gave a response
stimulation of migration of monocytes (monocytes [6]): only LL-37 stimulated migration of monocytes
CXCR2 translocation (internalization) (CXCR2 [12]; [18]): caused only CXCR2 receptor translocation to the cytoplasm
CXCR2 down-regulation on monocytes (CXCR2 [7]): down-regulate CXCR2
affinity for CXCR2 (CXCR2 [13]): high affinity
maximum competition of 125I-CXCL8 binding ([14]; 2×10^6 cells): around 50%
displacement of 125I-CXCL8 [14]: partly displace
calcium mobilization in CXCR2 transfected HEK293 cells (CXCR2 [15]): weak but similar patterns of calcium mobilization

CXCL2: CXC chemokine
affinity for CXCR2 (CXCR2 [13]): high affinity

CXCL3: CXC chemokine
affinity for CXCR2 (CXCR2 [13]): high affinity

CXCL5: CXC chemokine
affinity for CXCR2 (CXCR2 [13]): high affinity

CXCL6: CXC chemokine
affinity for CXCR1 (CXCR1 [16]): high affinity
affinity for CXCR2 (CXCR2 [13]): high affinity

CXCL8: recombinant human chemokine that binds both CXCR1/2
CXCR1 surface expression, chemokine treated (CXCR1 [1]): significantly down-regulated both CXCR1 and CXCR2
CXCR2 surface expression, chemokine treated (CXCR2 [2]): significantly down-regulated both CXCR1 and CXCR2
[Ca2+]i time of decline to baseline (neutrophils [3]): less than 100 s
CXCR1 translocation (internalization) (CXCR1 [9]; [19]): translocation of both CXCR1 and CXCR2 to the cytoplasm
affinity for CXCR1 (CXCR1 [16]): high affinity
cross-desensitization of response to CXCL1 (neutrophils [4]; CXCL8 10 nM first, CXCL1 10 nM 160 s later, Fig. 4C): completely blocked
cross-desensitization of response to CXCL7 (neutrophils [4]; CXCL8 10 nM first, CXCL7 10 nM 160 s later, Fig. 4B): completely blocked
cross-desensitization of response to LL-37 (neutrophils [4]; CXCL8 10 nM first, LL-37 5 µM 160 s later, Fig. 4A): completely blocked
cross-desensitization of response to fMLF (neutrophils [4]; CXCL8 10 nM first, fMLF 100 nM 160 s later, Fig. 4D): failed to cross-sensitize fMLF stimulation
calcium mobilization in CXCR1 transfected HEK293 cells (CXCR1 [11]): gave a response
CXCR2 translocation (internalization) (CXCR2 [12]; [19]): translocation of both CXCR1 and CXCR2 to the cytoplasm
CXCR2 down-regulation on monocytes (CXCR2 [7]): down-regulate CXCR2
affinity for CXCR2 (CXCR2 [13]): high affinity
calcium mobilization in CXCR2 transfected HEK293 cells (CXCR2 [15]): weak but similar patterns of calcium mobilization

fMLF [reference compound]
CXCR1 surface expression (CXCR1 [1]; [20]): caused down-regulation of both CXCR2 and CXCR1 expression with similar kinetics
CXCR2 surface expression (CXCR2 [2]; [20]): caused down-regulation of both CXCR2 and CXCR1 expression with similar kinetics
[Ca2+]i time of decline to baseline (neutrophils [3]): ≤ 200 s

B1: CXCL7: recombinant human chemokine, rather CXCR2 specific (protein, UniProt P02775 59-128, looked up)
Neutrophil-activating peptide …: AELRCMCIKTTSGIHPKNIQSLEVIGKGTHCNQVEVIATLKDGRKICLDPDAPRIKKIVQKKLAGDESAD
modifications: Neutrophil-activating peptide 2
CXCR1 down-regulation at higher dose (CXCR1 [1]): down-regulate CXCR1 at higher doses
CXCR1 surface expression, chemokine treated (CXCR1 [1]): less discriminatory towards CXCR2 compared to LL-37
CXCR1 translocation (internalization) (CXCR1 [9]; [18]): caused only CXCR2 receptor translocation to the cytoplasm
cross-desensitization of response to fMLF by LL-37, CXCL7, CXCL1 (neutrophils [4]): do not cross-sensitize fMLF stimulation
CXCR2 translocation (internalization) (CXCR2 [12]; [18]): caused only CXCR2 receptor translocation to the cytoplasm
affinity for CXCR2 (CXCR2 [13]): high affinity

Reference: article PMC3076219 (European journal of immunology, 2009)
